Experimental data from ChEMBL document CHEMBL3352207, “Kinase domain inhibition of leucine rich repeat kinase 2 (LRRK2) using a [1,2,4]triazolo[4,3-b]pyridazine scaffold” (Bioorg Med Chem Lett, 2014).

Key:
[1] = AUC (0 to 24 hrs) in mouse at 300 mg/kg/day, po for 14 days; assay type: ADME, organism-based; design: time < 24 hr, dose 300 mg/kg/day, route oral; conditions: plasma
Method in brief: (§1)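 Mice were dosed orally at 0, 30 and 300 mg/kg/day for 14 days, 5 males per dose group, in a PK/PD study.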

[2] = Cmax in mouse at 300 mg/kg/day, po for 14 days; assay type: ADME, organism-based; design: dose 300 mg/kg/day, route oral; conditions: in vivo; method in brief: as §1
[3] = Cmax in mouse at 30 mg/kg/day, po for 14 days; assay type: ADME, organism-based; design: dose 30 mg/kg/day, route oral; conditions: in vivo; method in brief: as §1
[4] = Ratio of AUC (0 to tlast) in brain to plasma of rat at 10 mg/kg; assay type: ADME, organism-based; design: dose 10 mg/kg; conditions: brain and plasma
[5] = Ratio of drug level in kidney to plasma of LRRK2 G2019S transgenic mouse kidney at 30 to 300 mg/kg/day; conditions: kidney and plasma
[6] = AUC (0 to 24 hrs) in mouse at 30 mg/kg/day, po for 14 days; assay type: ADME, organism-based; design: dose 30 mg/kg/day, time < 24 hr, route oral; conditions: plasma; method in brief: as §1

- AUC at 24 h [1]: 20900 ng·h/mL
- Cmax [2]: 12900 ng/mL
- Cmax [3]: 200 ng/mL
- Kp [4]: 0.14
- Kp [5]: 2
- AUC at 24 h [6]: 350 ng·h/mL
Compound: COc1ccc(OC)c(Sc2ccc3nnc(-c4cnn(C)c4)n3n2)c1
